# Measurements from different studies.
# Compare with care: the assays were run in different laboratories.
# IRAK4: Interleukin-1 receptor-associated kinase 4 (IRAK4, Homo sapiens, UniProt Q9NWZ3)
# P2RY14: P2Y purinoceptor 14 (P2RY14, Homo sapiens, UniProt Q15391)
# Nuclear receptor subfamily 4 group A member 2: Nuclear receptor subfamily 4 group A member 2 (Homo sapiens, UniProt P43354)
# CDKL1: Cyclin-dependent kinase-like 1 (CDKL1, Homo sapiens, UniProt Q00532)
Compound,target,assay,test system,conditions,endpoint,value
CNC(=O)c1ccccc1Nc1nc(Nc2ccc(CO)cc2)ncc1Cl,IRAK4,"enzyme activity, inhibitor, radiometric",,1 µM,remaining activity,1.39%
CC(C)OC(=O)[C@H](Cc1c[nH]c2ccccc12)NC(=O)c1ccc2ccccc2n1,P2RY14,"cAMP, antagonist",HEK293,0.1 µM,inhibition,55.4%
Cc1cc(O)c(-c2ccc([C@@H](C)CN(C)C)cc2)c2c1[nH]c(=O)c1sccc12,"Microtubule-associated serine/threonine-protein kinase 4 (MAST4, Homo sapiens, UniProt O15021)","enzyme activity, inhibitor",,0.1 µM,inhibition,2%
C=C1C(=O)O[C@@H]2C[C@@]3(C)CCCC(=C)[C@@H]3C[C@H]12,Nuclear receptor subfamily 4 group A member 2,"thermal stability, DSF",,100 µM,ΔTm,-0.65 °C
CNS(=O)(=O)c1ccc(Nc2ncc(C(F)(F)F)c(N3CCC[C@](C)(O)C3)n2)c(C)c1,"Serine/threonine-protein kinase ULK1 (ULK1, Homo sapiens, UniProt O75385)","binding, competition with immobilised ligand",,1 µM,remaining binding,11%
C#Cc1cnc(Nc2ccnc(CO)c2)nc1Nc1ccccc1S(C)(=O)=NC#N (stereo not drawn),IRAK4,"enzyme activity, inhibitor, radiometric",,1 µM,remaining activity,1.36%
CC(C)OC(=O)[C@H](Cc1c[nH]c2ccccc12)NC(=O)COc1ccc(F)cc1,P2RY14,"cAMP, antagonist",HEK293,0.1 µM,inhibition,12.1%
CS(=O)(=NC#N)c1ccccc1Nc1nc(Nc2ccnc(CO)c2)ncc1Cl (stereo not drawn),IRAK4,"enzyme activity, inhibitor, radiometric",,1 µM,remaining activity,4.68%
COc1ccc2oc(-c3ccc4nc(N)oc4c3)c/c(=N\c3ccccc3NC(=O)CCN)c2c1,CDKL1,binding,,1 µM,remaining binding,94%
CCC(=O)NS(=O)(=O)c1ccc(-c2c(-c3ccccc3)noc2C)cc1,Nuclear receptor subfamily 4 group A member 2,"thermal stability, DSF",,100 µM,ΔTm,-1.15 °C
CC(C)OC(=O)[C@H](Cc1c[nH]c2ccccc12)NC(=O)COc1ccc(Br)cc1,P2RY14,"cAMP, antagonist",HEK293,0.1 µM,inhibition,38.3%
N#Cc1ccc(NC(=O)Nc2ccccc2)cc1,"TGF-beta receptor type-1 (TGFBR1, Homo sapiens, UniProt P36897)","cell-free assay, competition with immobilised ligand",,25 µM,remaining binding,81%
CC[C@H](C)C(=O)O[C@H]1C[C@H](O)C=C2C=C[C@H](C)[C@H](CC[C@@H](O)C[C@@H](O)CC(=O)O)[C@H]21,Nuclear receptor subfamily 4 group A member 2,"thermal stability, DSF",,100 µM,ΔTm,-0.15 °C
Cc1ccc(OCC(=O)N[C@@H](Cc2c[nH]c3ccccc23)C(=O)OC(C)C)cc1,P2RY14,"cAMP, antagonist",HEK293,0.1 µM,inhibition,110%
CCN(CC)CCCC(C)Nc1ccnc2cc(Cl)ccc12 (stereo not drawn),Nuclear receptor subfamily 4 group A member 2,"thermal stability, DSF",,100 µM,ΔTm,0.14 °C
CCCCC(=O)Nc1ccc(-c2ccc3ncn(CCC)c(=O)c3c2)cn1,CDKL1,"binding, competition with immobilised ligand",,0.5 µM,remaining binding,75%
CC(C)OC(=O)[C@H](Cc1c[nH]c2ccccc12)NC(=O)c1cccs1,P2RY14,"cAMP, antagonist",HEK293,0.1 µM,inhibition,70.3%
CCCCCCCC(=O)c1c(O)cc(O)cc1CC(=O)OCC,Nuclear receptor subfamily 4 group A member 2,"thermal stability, DSF",,100 µM,ΔTm,-3.11 °C
C#Cc1cc(-c2cc(Nc3nc(N[C@@H](C)c4ccc(F)cn4)ncc3Cl)n[nH]2)ccc1C=O,"TRAF2 and NCK-interacting protein kinase (TNIK, Homo sapiens, UniProt Q9UKE5)","enzyme activity, inhibitor",,0.2 µM,inhibition,56.6%
Cc1nc2c(Cl)cccn2c1NC(=O)c1ccc(-c2ccc(N(C)C)cc2)o1,Nuclear receptor subfamily 4 group A member 2,"thermal stability, DSF",,100 µM,ΔTm,-1.88 °C
O=Cc1ccc(OCC(=O)N[C@@H](Cc2c[nH]c3ccccc23)C(=O)O)cc1,P2RY14,"cAMP, antagonist",HEK293,0.1 µM,inhibition,58.7%
CCCCCCCCC(=O)c1cc(O)c(O)c(O)c1,Nuclear receptor subfamily 4 group A member 2,"thermal stability, DSF",,100 µM,ΔTm,-2.52 °C
C1=C/COCc2cc(ccc2OCCN2CCCC2)Nc2nccc(n2)-c2cccc(c2)COC/1,"Tyrosine-protein kinase JAK3, JH1 (JAK3, Homo sapiens, UniProt P52333)",cell-free assay,,0.1 µM,remaining signal,7.2%
CCOC(=O)[C@H](Cc1c[nH]c2ccccc12)NC(=O)COc1ccc(C)cc1,P2RY14,"cAMP, antagonist",HEK293,0.1 µM,inhibition,-48.9%
CC(C)n1c(/C=C/C(O)CC(O)CC(=O)O)c(-c2ccc(F)cc2)c2ccccc21 (stereo not drawn),Nuclear receptor subfamily 4 group A member 2,"thermal stability, DSF",,100 µM,ΔTm,-0.62 °C
O=C(COc1ccc(Br)cc1)N[C@@H](Cc1c[nH]c2ccccc12)C(=O)O,P2RY14,"cAMP, antagonist",HEK293,0.1 µM,inhibition,39%
NC/C(=C\F)COc1cccc(Cn2c(=S)[nH]c(=O)c3[nH]cnc32)c1,"Eosinophil peroxidase (Homo sapiens, UniProt P11678)","enzyme activity, inhibitor",,10 µM,remaining activity,90.7%
